Source: PubChem
Kir21 inh = Kir2.1 (mouse) channel inhibition; P35561; HEK293-Kir2.1, FluxOR thallium flux fluorescence; active compounds read low; B-score at 10 µM; actives 0.85% (n = 310,000); AID 1672;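 active = fluorescence ratio B-score at or below minus 3 SD of library scores, with starting-brightness B-score within 2 SD, cut at about -4.2 in these data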;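 also: channel flux triggered by added potassium and thallium sulfate stimulus; B-score of peak minus minimum fluorescence over baseline after thallium stimulus; more negative B-score means stronger Kir2.1 block with less thallium influx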
KCNK9 inh = inhibitors of human KCNK9 two-pore domain potassium channel. Q9NPC2. B-score at 10 µM. HEK293 KCNK9, FluxOR thallium flux fluorescence; active compounds read low. actives 1.2% (n = 310,000). AID 488922;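 active = ratio B-score over 3 SD below the library mean, with starting fluorescence within 5 SD of its mean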;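 also: negative B-score means less thallium flux so channel inhibition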
KCNK3 inh = human KCNK3 channel inhibition, primary screen. actives 0.84% (n = 340,000). CHO-KCNK3 thallium flux, FluxOR fluorescence; active compounds read low. O14649. B-score at 10 µM;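 active = B-score under library mean minus 4 SD, starting fluorescence ratio at most library mean plus 5 SD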;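 also: more negative B-score means stronger inhibition of thallium flux through KCNK3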
Target sequence (O14649 whole entry, looked up): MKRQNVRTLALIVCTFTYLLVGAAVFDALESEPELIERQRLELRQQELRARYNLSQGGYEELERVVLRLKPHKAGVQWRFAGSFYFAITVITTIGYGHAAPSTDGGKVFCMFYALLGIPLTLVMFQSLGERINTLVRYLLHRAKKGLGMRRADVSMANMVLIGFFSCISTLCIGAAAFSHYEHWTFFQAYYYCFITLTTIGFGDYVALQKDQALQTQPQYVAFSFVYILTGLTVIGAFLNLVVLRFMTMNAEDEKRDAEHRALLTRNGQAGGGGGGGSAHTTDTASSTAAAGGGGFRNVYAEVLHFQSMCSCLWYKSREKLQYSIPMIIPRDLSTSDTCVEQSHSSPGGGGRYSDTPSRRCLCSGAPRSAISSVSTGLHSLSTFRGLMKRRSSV
hERG rescue = hERG (human) protection from proarrhythmic block; CHO-hERG, FluxOR thallium flux, dofetilide IC70 present; activation (rescue from dofetilide block), less the hit threshold, % at 10 µM; actives 0.51% (n = 310,000); AID 1511;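 active = activation above the mean of controls blocked by dofetilide plus 5 SD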;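 also: thallium influx through hERG after potassium depolarization seen as dye fluorescence rise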
KCNQ1 inh = human KCNQ1 channel inhibition; B-score at 10 µM; P51787; CHO-K1 KCNQ1, FluxOR thallium flux fluorescence; active compounds read high; actives 1.3% (n = 310,000);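 active = compounds whose thallium flux B-score, printed positive for inhibition, exceeds three library SD while starting fluorescence stays within three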;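 also: channel opened by potassium depolarization with thallium stimulus after 20 min compound exposure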
KCNQ1 pot = potentiates or activates the human KCNQ1 potassium channel | CHO-K1 KCNQ1, thallium flux FluxOR fluorescence; active compounds read high | P51787 | actives 0.35% (n = 310,000) | B-score at 10 µM;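 active = fluorescence ratio B-score, a plate-corrected score, at least three library SD, with initial intensity B-score within 5 SD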
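System: Stable KCNQ1 CHO-K1 line | Incubation: 90 min dye loading and 20 min compound exposure, both at room temperature | Measure: Ratio B score | Medium: Assay buffer for compound exposure, DMSO matched across wells | Compound dosing: Single-concentration screen | Probe or stimulus: K+/Tl+ depolarizing stimulus | Measured by: Kinetic FluxOR fluorescence, 10 s baseline plus 110 s post-stimulus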
* marks the source's active call; other numbers are inactive results; i = inactive; nt = no result given. An excerpt weighted towards active compounds, which were near 3.7% of everything screened.

SMILES	Kir21 inh	KCNK9 inh	KCNK3 inh	hERG rescue	KCNQ1 inh	KCNQ1 pot
N#CC(c1ccccc1)c1ccc2c(C(F)(F)F)cc(C(F)(F)F)nc2n1 (stereo unspecified)	0.42	i	i	-1	i	i
Cc1nc(SCC(=O)Nc2ccccc2Cl)c2c(C)c(C)sc2n1	nt	nt	i	nt	nt	nt
COc1ccc(Cl)cc1N(CC(=O)NC1CC1)S(=O)(=O)c1ccc(C)c([N+](=O)[O-])c1	1	i	i	0	i	i
Cc1ccc2c(Cl)c(Cc3ccccc3)c(=S)[nH]c2n1	nt	nt	i	nt	nt	nt
Cc1cc(C(=O)NNC(=O)c2ccc(C(F)(F)F)cc2)no1	-0.28	i	i	-4	i	i
Cc1ccc(NC(=O)OC(C)N2CCCCC2)cc1NC(=O)OC(C)N1CCCCC1 (stereo unspecified)	nt	nt	i	nt	nt	nt
O=C(N/N=C/c1ccccc1F)c1ccccc1OCc1ccccc1	-1.6	i	i	-9	i	i
CS(=O)(=O)c1ccc(C(=O)OCc2nnc(-c3ccc(Cl)cc3)o2)cc1[N+](=O)[O-]	-1.1	i	i	-18	i	12*
CCC(=O)Nc1cc(-c2nn3c(C)nnc3s2)ccc1C	-0.21	i	i	-4	i	8*
CC(=O)OCC1O[C@@H](O[C@@H]2C[C@H]3C(C)(C)[C@H](OC(C)=O)CC[C@]3(C)[C@H]3CC[C@]45C[C@]4(CC[C@H]5[C@@H](C)C[C@@H](O)[C@H](O)C(C)(C)O)[C@@]32C)[C@H](O)[C@@H](O)[C@@H]1O (stereo partly specified)	0.35	i	nt	6.5*	i	i
Cc1cccc(C)c1OCC(=O)Nc1cccc(-c2nnc(-c3ccccc3)o2)c1	1	i	i	-15	i	i
COc1ccc(CSC(=N)N)cc1[N+](=O)[O-]	0.42	i	i	-3	i	i
COc1ccc(NC(=O)c2csc(C)c2)cc1OC	-1.1	i	i	-3	i	i
CC(C(=O)Nc1ccc(C#N)cc1)N(C)Cc1cccs1 (stereo unspecified)	1.1	i	i	-9	i	i
Cc1ccc(S(=O)(=O)N(C)C)cc1-n1c(SCC(=O)Nc2ccccc2)nc2ccccc2c1=O	-0.84	-7.9*	i	-12	i	i
CN(C(=O)C1CCN(S(=O)(=O)c2ccccc2)CC1)c1c(N)n(Cc2ccccc2)c(=O)[nH]c1=O	0	i	i	-5	i	i
CCC(C(=O)NCCCN(CC)Cc1ccccc1)n1nc(C)c2sc3ccccc3c2c1=O (stereo unspecified)	-9.5*	i	i	-8	i	i
Cc1nc2c3cc(F)ccc3n(Cc3ccccc3)c2s1	3.1	i	i	-1	i	i
CCOc1cc(/C=N/NC(=O)CN2CCCCC2)ccc1OCc1cccc(Cl)c1	-4.7*	i	i	-39	i	i
CC1CC(C)CN(c2ncc3c(n2)CC(c2ccc(Cl)cc2)CC3=O)C1 (stereo unspecified)	1	i	i	-10	6*	i
CC(C)Oc1ccc2ccccc2c1CNC[C@H]1O[C@@H](n2cnc(C(N)=O)n2)[C@H](O)[C@@H]1O	nt	nt	i	nt	nt	nt
S=C(NCCC(c1ccccc1)c1ccccc1)Nc1ccc(Cl)cc1	1.8	i	i	-6	9*	i
CCN(CC)S(=O)(=O)c1cc(NC(=O)CSCc2c(C)noc2C)ccc1C	nt	nt	-10*	nt	nt	nt
Cc1ccc(OC(=O)c2ccc(Br)o2)cc1	2.9	i	i	22*	i	i
Cc1ccc(NC(=O)c2cccc3c2C(=O)N(C2CCCCC2)C3)c(C)c1	-0.05	i	i	-7	i	i
SMILES	Kir21 inh	KCNK9 inh	KCNK3 inh	hERG rescue	KCNQ1 inh	KCNQ1 pot
CCC(C)NC(=O)c1cc(Cl)c(NC(=O)C2=C(C)OCCS2)cc1OC (stereo unspecified)	0.1	i	i	-4	i	44*
CCN(Cc1cccc(F)c1)C(=O)c1ccc2ccccc2n1	0.04	i	i	-13	i	i
Cc1cc(C)c(S(=O)(=O)N2CCN(c3ccc([N+](=O)[O-])c(NCc4ccco4)c3)CC2)c(C)c1	-1.4	i	i	4.7*	i	i
COc1ccc(C(C)=O)cc1CSc1nc(C)cc(C)n1	0.47	i	i	-13	i	i
COc1ccc(OC)c(-c2nn(-c3ccccc3)cc2C(=O)N2CCc3ccccc3C2)c1	nt	nt	i	nt	nt	nt
O=C(NC1CC2CCC(C1)N2C(=O)NCc1ccccc1)C1CC1 (stereo unspecified)	0.65	i	i	13*	i	i
Cc1cccc(CSC(Nc2ccc(F)cc2)=C(C#N)C#N)c1	-4.5*	i	i	-19	8*	i
OC1(c2ccc(Br)cc2)CCN(Cc2cccc(Br)c2)CC1	-11*	i	i	-12	i	i
Cc1ccc2cc(CN(CCc3ccccc3)C(=S)NCCCN(C)C)c(=O)[nH]c2c1	-1	i	i	-11	i	i
CCC(=O)c1ccc(OCC(=O)OCC(=O)Nc2cccc(S(=O)(=O)N3CCCC3)c2)cc1	nt	nt	i	nt	nt	nt
O=C1c2ccccc2C(=O)N1CCC(c1ccc(F)cc1)c1ccco1 (stereo unspecified)	-4.8*	i	i	-17	i	i
O=S(=O)(NCCSc1ccc(Cl)cc1)c1ccc2c(c1)OCCO2	-5.4*	i	i	-2	i	i
O=C(COC(=O)c1cccc(S(=O)(=O)NCc2ccccc2)c1)c1ccccc1	0.04	i	i	-8	i	i
CCN1C=C(Cc2cccs2)C2=C(C1)C(c1cccs1)C(C#N)=C(N)O2 (stereo unspecified)	-0.02	-7.4*	-9*	-24	i	i
Cc1nc(Sc2nnnn2-c2ccccc2)c(C#N)c(C)c1C	-4.9*	i	i	-10	i	i
Cc1ccsc1/C=C/C1=Cc2c(sc(NC(=O)CSc3n[nH]c(N)n3)c2C#N)C(C)(C)C1	-1.4	i	i	-17	8*	i
Cc1ccc(-n2nc(C)cc2Nc2ncc(Cl)cc2Cl)cc1	-1.8	i	i	-5	i	i
COc1ccccc1C(=O)NNC(=S)NC(=O)c1cccs1	-0.02	i	i	-19	i	10*
CCN1CC=C2C(C1)C(c1ccc(Cl)s1)C(C#N)=C(N)C2(C#N)C#N (stereo unspecified)	-9.8	i	i	-20	11*	i
CCCCC(=O)Nc1nc(C)c(-c2csc(Nc3cc(OC)ccc3OC)n2)s1	-1.4	-7.8*	i	-21	i	i
Clc1ccc(-c2ccc(CN3CCCCC3)o2)cc1	0.08	i	i	-8	i	i
CCCN1C(=O)c2ccccc2NC1c1ccc(Cl)c(Cl)c1 (stereo unspecified)	-1.1	i	i	-5	i	i
CC1(C)C(=O)Nc2ccccc2N1C(=O)COC(=O)c1cccnc1Cl	nt	nt	i	nt	nt	nt
